{"source": "ChEMBL document CHEMBL1125210", "about": "“Benzylated 1,2,3-triazoles as anticoccidiostats” (J Med Chem, 1991)", "key": {"[1]": {"organism": "Gallus gallus", "assay": "The compound was tested for anti-coccidial activity in chicken against Eimeria brunetti (FS-103) measured at dose 121 (ppm in diet)", "assay_type": "functional"}, "[2]": {"organism": "Gallus gallus", "assay": "The compound was tested for anti-coccidial activity in chicken against Eimeria mitis (LS-84) measured at dose 121 (ppm in diet)", "assay_type": "functional"}, "[3]": {"tested_on": "Eimeria tenella", "assay": "Anticoccidial activity in chicken against E. tenella", "assay_type": "functional", "set-up": "Reduction: concentration or dose not given beside the values", "outline": "(§1)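 3-Day-old chicks infected separately with E. tenella or E. acervulina; test compound given mixed in the feed at the stated rates. Activity was scored as percent suppression of oocyst production versus infected, unmedicated controls. Toxicity was judged from average weight gain relative to uninfected controls.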"}, "[4]": {"tested_on": "Eimeria acervulina", "assay": "Anticoccidial activity in chicken against Eimeria acervulina.", "assay_type": "functional", "set-up": "Reduction: concentration or dose not given beside the values", "outline": "as §1"}, "[5]": {"organism": "Gallus gallus", "assay": "The compound was tested for anti-coccidial activity in chicken against Eimeria praecox (DP-785) measured at dose 121 (ppm in diet)", "assay_type": "functional"}, "[6]": {"organism": "Gallus gallus", "assay": "The compound was tested for anti-coccidial activity in chicken against Eimeria maxima (DP-776) measured at dose 121 (ppm in diet)", "assay_type": "functional"}, "[7]": {"organism": "Gallus gallus", "assay": "The compound was tested for anti-coccidial activity in chicken against Eimeria acervulina (DP-761) measured at dose 121 (ppm in diet)", "assay_type": "functional"}, "[8]": {"organism": "Gallus gallus", "assay": "The compound was tested for anti-coccidial activity in chicken against Eimeria tenella (DP-761) measured at dose 121 (ppm in diet)", "assay_type": "functional", "outline": "(§2)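 Test article mixed into the feed at the stated rates and given to 3-day-old chicks infected with […]. Each Eimeria species was inoculated separately. Activity was scored as percent suppression of oocyst output relative to infected, unmedicated controls. Toxicity was judged from average weight gain relative to uninfected controls.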"}, "[9]": {"organism": "Gallus gallus", "assay": "The compound was tested for anti-coccidial activity in chicken against Eimeria hagani (DP-786) measured at dose 121 (ppm in diet)", "assay_type": "functional"}, "[10]": {"organism": "Gallus gallus", "assay": "The compound was tested for anti-coccidial activity in chicken against Eimeria necatrix (Aquet) measured at dose 45 (ppm in diet)", "assay_type": "functional"}, "[11]": {"organism": "Gallus gallus", "assay": "The compound was tested for anti-coccidial activity in chicken against Eimeria maxima (DP-776) measured at dose 7.5 (ppm in diet)", "assay_type": "functional"}, "[12]": {"organism": "Gallus gallus", "assay": "The compound was tested for anti-coccidial activity in chicken against Eimeria tenella (DP-761) measured at dose 45 (ppm in diet)", "assay_type": "functional", "outline": "as §2"}, "[13]": {"organism": "Gallus gallus", "assay": "The compound was tested for anti-coccidial activity in chicken against Eimeria acervulina (DP-761) measured at dose 7.5 (ppm in diet)", "assay_type": "functional"}, "[14]": {"organism": "Gallus gallus", "assay": "The compound was tested for anti-coccidial activity in chicken against Eimeria acervulina (DP-761) measured at dose 45 (ppm in diet)", "assay_type": "functional"}, "[15]": {"organism": "Gallus gallus", "assay": "The compound was tested for anti-coccidial activity in chicken against Eimeria necatrix (Aquet) measured at dose 60 (ppm in diet)", "assay_type": "functional"}, "[16]": {"organism": "Gallus gallus", "assay": "The compound was tested for anti-coccidial activity in chicken against Eimeria brunetti (FS-103) measured at dose 45 (ppm in diet)", "assay_type": "functional"}, "[17]": {"organism": "Gallus gallus", "assay": "The compound was tested for anti-coccidial activity in chicken against Eimeria praecox (DP-785) measured at dose 30 (ppm in diet)", "assay_type": "functional"}, "[18]": {"organism": "Gallus gallus", "assay": "The compound was tested for anti-coccidial activity in chicken against Eimeria maxima (DP-776) measured at dose 45 (ppm in diet)", "assay_type": "functional"}, "[19]": {"organism": "Gallus gallus", "assay": "The compound was tested for anti-coccidial activity in chicken against Eimeria praecox (DP-785) measured at dose 45 (ppm in diet)", "assay_type": "functional"}, "[20]": {"organism": "Gallus gallus", "assay": "The compound was tested for anti-coccidial activity in chicken against Eimeria brunetti (FS-103) measured at dose 15 (ppm in diet)", "assay_type": "functional"}, "[21]": {"organism": "Gallus gallus", "assay": "The compound was tested for anti-coccidial activity in chicken against Eimeria maxima (DP-776) measured at dose 60 (ppm in diet)", "assay_type": "functional"}, "[22]": {"organism": "Gallus gallus", "assay": "The compound was tested for anti-coccidial activity in chicken against Eimeria necatrix (Aquet) measured at dose 15 (ppm in diet)", "assay_type": "functional"}, "[23]": {"organism": "Gallus gallus", "assay": "The compound was tested for anti-coccidial activity in chicken against Eimeria praecox (DP-785) measured at dose 15 (ppm in diet)", "assay_type": "functional"}, "[24]": {"organism": "Gallus gallus", "assay": "The compound was tested for anti-coccidial activity in chicken against Eimeria tenella (DP-761) measured at dose 7.5 (ppm in diet)", "assay_type": "functional", "outline": "as §2"}, "[25]": {"organism": "Gallus gallus", "assay": "The compound was tested for anti-coccidial activity in chicken against Eimeria acervulina (DP-761) measured at dose 30 (ppm in diet)", "assay_type": "functional"}, "[26]": {"organism": "Gallus gallus", "assay": "The compound was tested for anti-coccidial activity in chicken against Eimeria brunetti (FS-103) measured at dose 7.5 (ppm in diet)", "assay_type": "functional"}, "[27]": {"organism": "Gallus gallus", "assay": "The compound was tested for anti-coccidial activity in chicken against Eimeria tenella (DP-761) measured at dose 60 (ppm in diet)", "assay_type": "functional", "outline": "as §2"}, "[28]": {"organism": "Gallus gallus", "assay": "The compound was tested for anti-coccidial activity in chicken against Eimeria praecox (DP-785) measured at dose 60 (ppm in diet)", "assay_type": "functional"}, "[29]": {"organism": "Gallus gallus", "assay": "The compound was tested for anti-coccidial activity in chicken against Eimeria brunetti (FS-103) measured at dose 60 (ppm in diet)", "assay_type": "functional"}, "[30]": {"organism": "Gallus gallus", "assay": "The compound was tested for anti-coccidial activity in chicken against Eimeria tenella (DP-761) measured at dose 30 (ppm in diet)", "assay_type": "functional", "outline": "as §2"}, "[31]": {"organism": "Gallus gallus", "assay": "The compound was tested for anti-coccidial activity in chicken against Eimeria brunetti (FS-103) measured at dose 30 (ppm in diet)", "assay_type": "functional"}, "[32]": {"organism": "Gallus gallus", "assay": "The compound was tested for anti-coccidial activity in chicken against Eimeria acervulina (DP-761) measured at dose 60 (ppm in diet)", "assay_type": "functional"}, "[33]": {"organism": "Gallus gallus", "assay": "The compound was tested for anti-coccidial activity in chicken against Eimeria necatrix (Aquet) measured at dose 7.5 (ppm in diet)", "assay_type": "functional"}, "[34]": {"organism": "Gallus gallus", "assay": "The compound was tested for anti-coccidial activity in chicken against Eimeria maxima (DP-776) measured at dose 15 (ppm in diet)", "assay_type": "functional"}, "[35]": {"organism": "Gallus gallus", "assay": "The compound was tested for anti-coccidial activity in chicken against Eimeria praecox (DP-785) measured at dose 7.5 (ppm in diet)", "assay_type": "functional"}, "[36]": {"organism": "Gallus gallus", "assay": "The compound was tested for anti-coccidial activity in chicken against Eimeria tenella (DP-761) measured at dose 15 (ppm in diet)", "assay_type": "functional", "outline": "as §2"}, "[37]": {"organism": "Gallus gallus", "assay": "The compound was tested for anti-coccidial activity in chicken against Eimeria acervulina (DP-761) measured at dose 15 (ppm in diet)", "assay_type": "functional"}, "[38]": {"organism": "Gallus gallus", "assay": "The compound was tested for anti-coccidial activity in chicken against Eimeria maxima (DP-776) measured at dose 30 (ppm in diet)", "assay_type": "functional"}, "[39]": {"organism": "Gallus gallus", "assay": "The compound was tested for anti-coccidial activity in chicken against Eimeria necatrix (Aquet) measured at dose 30 (ppm in diet)", "assay_type": "functional"}, "[40]": {"organism": "Gallus gallus", "assay": "The compound was tested for anti-coccidial activity in chicken against Eimeria tenella", "assay_type": "organism-based", "conditions": "in vivo", "outline": "as §2"}, "[41]": {"organism": "Gallus gallus", "assay": "The compound was tested for anti-coccidial activity in chicken against Eimeria acervulina", "assay_type": "organism-based", "conditions": "in vivo", "outline": "as §1"}}}
{"compound": "CC[C@@]1([C@@H]2O[C@@H]([C@H]3O[C@@](O)(CO)[C@H](C)C[C@@H]3C)C[C@@H]2C)CC[C@H]([C@]2(C)CC[C@]3(C[C@H](O)[C@@H](C)[C@@H]([C@@H](C)[C@@H](OC)[C@H](C)C(=O)O)O3)O2)O1", "note": "[MONENSIN]", "values": [{"measurement": "Reduction", "setting": "[1]", "value": 100, "unit": "%"}, {"measurement": "Reduction", "setting": "[2]", "value": 72, "unit": "%"}, {"measurement": "Reduction", "setting": "[3]", "value": 80, "unit": "%"}, {"measurement": "Reduction", "setting": "[4]", "value": 80, "unit": "%"}, {"measurement": "Reduction", "setting": "[5]", "value": 19, "unit": "%"}, {"measurement": "Reduction", "setting": "[6]", "value": 73, "unit": "%"}, {"measurement": "Reduction", "setting": "[7]", "value": 4, "unit": "%"}, {"measurement": "Reduction", "setting": "[8]", "value": 100, "unit": "%"}, {"measurement": "Reduction", "setting": "[9]", "value": 19, "unit": "%"}]}
{"compound": "NC(=O)c1nnn(Cc2cc(Cl)c(C(=O)c3ccc(Cl)cc3)c(Cl)c2)c1N", "note": "[CARBOXYAMIDOTRIAZOLE]", "values": [{"measurement": "Reduction", "setting": "[10]", "value": 100, "unit": "%"}, {"measurement": "Reduction", "setting": "[11]", "value": 99.9, "unit": "%"}, {"measurement": "Reduction", "setting": "[12]", "value": 99.9, "unit": "%"}, {"measurement": "Reduction", "setting": "[13]", "value": 21, "unit": "%"}, {"measurement": "Reduction", "setting": "[14]", "value": 99.9, "unit": "%"}, {"measurement": "Reduction", "setting": "[15]", "value": 100, "unit": "%"}, {"measurement": "Reduction", "setting": "[3]", "value": 80, "unit": "%"}, {"measurement": "Reduction", "setting": "[16]", "value": 100, "unit": "%"}, {"measurement": "Reduction", "setting": "[17]", "value": 100, "unit": "%"}, {"measurement": "Reduction", "setting": "[18]", "value": 99.9, "unit": "%"}, {"measurement": "Reduction", "setting": "[4]", "value": 90, "unit": "%"}, {"measurement": "Reduction", "setting": "[19]", "value": 100, "unit": "%"}, {"measurement": "Reduction", "setting": "[20]", "value": 95, "unit": "%"}, {"measurement": "Reduction", "setting": "[21]", "value": 99.9, "unit": "%"}, {"measurement": "Reduction", "setting": "[22]", "value": 88, "unit": "%"}, {"measurement": "Reduction", "setting": "[23]", "value": 98, "unit": "%"}, {"measurement": "Reduction", "setting": "[24]", "value": 60, "unit": "%"}, {"measurement": "Reduction", "setting": "[25]", "value": 99.9, "unit": "%"}, {"measurement": "Reduction", "setting": "[26]", "value": 58, "unit": "%"}, {"measurement": "Reduction", "setting": "[27]", "value": 99.9, "unit": "%"}, {"measurement": "Reduction", "setting": "[28]", "value": 100, "unit": "%"}, {"measurement": "Reduction", "setting": "[29]", "value": 100, "unit": "%"}, {"measurement": "Reduction", "setting": "[30]", "value": 98, "unit": "%"}, {"measurement": "Reduction", "setting": "[31]", "value": 100, "unit": "%"}, {"measurement": "Reduction", "setting": "[32]", "value": 99.9, "unit": "%"}, {"measurement": "Reduction", "setting": "[33]", "value": 12, "unit": "%"}, {"measurement": "Reduction", "setting": "[34]", "value": 99.9, "unit": "%"}, {"measurement": "Reduction", "setting": "[35]", "value": 72, "unit": "%"}, {"measurement": "Reduction", "setting": "[36]", "value": 83, "unit": "%"}, {"measurement": "Reduction", "setting": "[37]", "value": 98, "unit": "%"}, {"measurement": "Reduction", "setting": "[38]", "value": 99.9, "unit": "%"}, {"measurement": "Reduction", "setting": "[39]", "value": 100, "unit": "%"}]}
{"compound": "NC(=O)c1c(N)nnn1Cc1cc(Cl)c(C(=O)c2ccc(Cl)cc2)c(Cl)c1", "values": [{"measurement": "minimum effective dose", "setting": "[40]", "value": "> 500", "unit": "ppm"}, {"measurement": "minimum effective dose", "setting": "[41]", "value": "> 500", "unit": "ppm"}]}
